Data: ChEMBL document CHEMBL4152271, “Polypharmacological profile of 1,2-dihydro-2-oxo-pyridine-3-carboxamides in the endocannabinoid system” (Eur J Med Chem, 2018)

What was measured:
Cannabinoid receptor 2 [1] = target: T1, Cannabinoid receptor 2 (Homo sapiens, UniProt P34972); assay: Agonist activity at human CB2 receptor expressed in CHO cell membranes after 90 mins by [35S]GTPgammaS binding assay; assay type: functional
Outline: (§1)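 Membranes (5 µg) of hCB2-expressing cells in 50 mM Tris-HCl, 3 mM MgCl₂, 0.2 mM EDTA, 100 mM NaCl, 0.5% fatty acid-free BSA, pH 7.4, with 10 µM GDP and 0.1 nM [³⁵S]GTPγS. Kept on ice, started by vehicle or compound, 90 min at 30 °C. Nonspecific binding with 10 µM GTPγS. Filtered on GF/B, radioactivity counted. At least three experiments in triplicate, mean ± SD.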

Cannabinoid receptor 2 [2] = target: T1, Cannabinoid receptor 2; assay: Agonist activity at human CB2 receptor expressed in CHO cell membranes after 90 mins by [35S]GTPgammaS binding assay relative to control; assay type: functional; outline: as §1
Homo sapiens = species on record: Homo sapiens; assay: Selectivity ratio of Ki for human CB1 receptor to Ki for human CB2 receptor
Outline: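 Membranes expressing hCB1 or hCB2 (stably transfected CHO) in 50 mM Tris-HCl, 2.5 mM EDTA, 5 mM MgCl₂, 0.5% fatty acid-free BSA, pH 7.4. Incubated with compound and 0.5 nM [³H]CP55,940 for 90 min at 30 °C. Nonspecific binding with 10 µM […]. GF/B filtration, radioactivity counted, Ki derived. Mean ± SD, at least 3 experiments in triplicate.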

[3] = target: T2, Lysophosphatidylserine lipase ABHD12 (Homo sapiens, UniProt Q8N2K0); assay: Inhibition of human ABHD12 expressed in HEK293 cells using 2-OG as substrate preincubated for 30 mins followed by substrate addition and measured after 5 mins by liquid scintillation spectroscopic method; assay type: cell-based
T2 sequence (Q8N2K0 whole entry): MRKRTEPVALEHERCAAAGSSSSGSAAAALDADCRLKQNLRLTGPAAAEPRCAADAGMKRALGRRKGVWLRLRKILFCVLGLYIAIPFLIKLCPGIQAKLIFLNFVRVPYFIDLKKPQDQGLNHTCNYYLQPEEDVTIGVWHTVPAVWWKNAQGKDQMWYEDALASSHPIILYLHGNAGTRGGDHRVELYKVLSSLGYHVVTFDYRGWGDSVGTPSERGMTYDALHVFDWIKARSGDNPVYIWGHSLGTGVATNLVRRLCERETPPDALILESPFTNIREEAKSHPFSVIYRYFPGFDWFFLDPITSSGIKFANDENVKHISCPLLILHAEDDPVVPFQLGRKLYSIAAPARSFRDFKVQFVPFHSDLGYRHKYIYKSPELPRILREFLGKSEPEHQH
Outline: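 Homogenate (40 µg) of HEK293 cells stably transfected with hABHD6 or hABHD12, compound preincubated 30 min at 37 °C in […], 0.1% BSA, pH 7.6. DMSO vehicle; WWL70 10 µM or THL 20 µM as positive controls. 10 µM 2-OG added for 5 min at 37 °C, stopped with CHCl₃:MeOH. Aqueous phase counted; no-enzyme blanks and non-transfected HEK293 hydrolysis subtracted.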

T1 sequence (P34972 whole entry): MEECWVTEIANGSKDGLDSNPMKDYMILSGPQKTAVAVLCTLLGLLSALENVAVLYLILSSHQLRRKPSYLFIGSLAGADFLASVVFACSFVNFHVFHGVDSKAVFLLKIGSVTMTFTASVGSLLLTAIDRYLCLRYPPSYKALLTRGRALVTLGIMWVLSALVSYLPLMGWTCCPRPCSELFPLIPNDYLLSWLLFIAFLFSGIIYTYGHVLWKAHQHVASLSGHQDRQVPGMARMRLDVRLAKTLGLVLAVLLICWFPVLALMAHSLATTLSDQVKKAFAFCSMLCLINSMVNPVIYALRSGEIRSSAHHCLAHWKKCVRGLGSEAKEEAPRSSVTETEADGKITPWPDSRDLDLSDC

Compound	EC50 (Cannabinoid receptor 2 [1]) [nM]	Emax (Cannabinoid receptor 2 [2]) [%]	Ratio Ki (Homo sapiens)	IC50 [3] [nM]
Cc1c(Br)cnc(OCc2ccc(F)cc2)c1C(=O)NC1CCCCCC1	687	125	0.18	> 10000
Cc1c(Br)cn(Cc2ccc(F)cc2)c(=O)c1C(=O)NC1CCCCCC1	1.1	134	0.65	2100
COc1ccc(-c2cn(Cc3ccc(F)cc3)c(=O)c(C(=O)NC3CCCCCC3)c2C)cc1	–	99	2 to 54	> 10000
